According to publication PMC5065790 (Bioorganic & medicinal chemistry, 2016):

Key:
HIV-1 virus particles [1] = experiment: Inactivation of GFP-transducing HIV-1; assay type: cell-based; details: 1 mM, virus treated 1 h at 37°C, HEK293T cells, 48 h
HIV-1 = details: ref [21]–[3]; cited from earlier work
HIV-1 virus particles [2] = experiment: Inactivation of luciferase-transducing HIV-1; assay type: cell-based; details: 1 mM, virus treated 1 h at 37°C, HEK293T cells, 48 h
[3] = Peptide crosslinking analysis; assay type: biochemical; details: 0.1 mM peptide, 1 mM compound, 2 h 25°C, reducing SDS-PAGE
[4] = test system: HIV-1 PrGag in immature virus particles; experiment: Virus crosslink analysis, immature HIV-1 particles; assay type: biochemical; details: 1 mM compound, 1 h at 25°C
HIV-1 MA protein = HIV-1 MA protein (Human immunodeficiency virus type 1 group M subtype B, UniProt P12493); experiment: HIV-1 MA crosslinking, dimer/monomer immunoblot; assay type: biochemical; details: 30 µM MA, 50 µM compound
Outline: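 Purified HIV-1 MA at 30 µM in 25 mM sodium phosphate (pH 7.8) plus 50 mM NaCl, incubated 2 h at 25°C with or without 50 µM test compound. Dimer and monomer bands were then measured, and percentage MA crosslinking was derived from them.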

HIV-1 MA-RNA binding = HIV-1 MA-RNA binding (Human immunodeficiency virus type 1 group M subtype B, UniProt P12493); experiment: Fluorescence polarization; details: screen of 50,000 compounds
[5] = target: soluble guanylate cyclase; details: read-out: IC50 concentrations; ref [8]–[9]; cited from earlier work
leukotriene synthesis = details: read-out: IC50 concentrations; ref [8]–[9]; cited from earlier work

Row | Compound | peptide dimer formation [3] | HIV-1 PrGag dimer band [4] | MA dimer formation (in words) (HIV-1 MA protein) | other results
1 | c1ccc(SSc2ccccn2)nc1 [Aldrithiol-2, 2,2'-dipyridyldisulfide] | – | – | – | virus infection levels (GFP-positive cells, in words) (HIV-1 virus particles [1]): dramatically reduced virus infection levels; concentrations that inactivate HIV-1 (HIV-1): 300 to 1000 µM; virus infectivity level after treatment (luciferase, in words) (HIV-1 virus particles [2]): nearly mock-infection levels
2 | O=C1C=CC(=O)N1CCCCCCN1C(=O)C=CC1=O [BMH, 1,6-bis-maleimidohexane, reference compound] | yielded dimers | a dimer band was observed | – | –
3 | O=C1C=CC(=O)N1CCN1C(=O)C=CC1=O [BMOE, bis-maleimidoethane] | yielded dimers | – | – | –
4 | O=C1C(Cl)=C(Cl)C(=O)c2ccccc21 [Compound 537, 2,3-dichloronaphthoquinone] | yielded dimers | showed the HIV-1 PrGag dimer band | efficiently formed dimers | –
5 | O=C1C=CC(=O)c2cnccc21 [Compound 76882, 5,8-isoquinolinedione] | – | – | efficiently formed dimers | –
6 | O=C1C(Cl)=C(Cl)C(=O)c2ncccc21 [Compound 81047, 6,7-dichloro-5,8-quinolinedione] | – | – | efficiently formed dimers | inhibition of MA-RNA binding in library screen (in words) (HIV-1 MA-RNA binding): potently inhibited MA-RNA binding
7 | COC1=C(Cl)C(=O)c2ncccc2C1=O [Compound 81048, 7-chloro-6-methoxy-5,8-quinolinedione] | – | – | significant levels of dimer formation | –
8 | COC1=C(Br)C(=O)c2ncccc2C1=O [Compound 102729, 7-bromo-6-methoxy-5,8-quinolinedione] | – | to lower extents | significant levels of dimer formation | –
9 | O=C1C(Nc2ccccc2)=CC(=O)c2ncccc21 [LY83583, 6-anilino-5,8-quinolinequinone] | – | – | – | IC50 [5]: 1 to 2 µM; IC50 (leukotriene synthesis): 1 to 2 µM
